Measured values pooled from the literature.
Compare with care: the assays were run in different laboratories.
Target: Mitogen-activated protein kinase kinase kinase 14 (MAP3K14, Homo sapiens, UniProt Q99558)

| Structure (SMILES) | test | setting | endpoint | result |
| --- | --- | --- | --- | --- |
| CCCOc1ccc([C@H]2[C@H](C(=O)O)[C@@H](c3ccc4c(c3)OCO4)CN2CC(=O)Nc2c(CC)cccc2CC)cc1 | cell-free assay, competition with immobilised ligand | 1 µM | remaining binding | 85% |
| CC(C)(O)[C@H]1CC[C@H](Nc2ccc3ncc(-c4cccc(C(F)(F)F)c4)n3n2)CC1 | enzyme activity, inhibitor | 1 µM | remaining activity | 114% |
| C[C@@H](c1cccc(C#N)c1)n1cc(Cl)cc(C(N)=O)c1=N | cell-free assay, competition with immobilised ligand | 1 µM | remaining binding | 93% |
| CC(C)(C)c1nc2c(s1)c1nc(N)ncc1c1ccc(NS(=O)(=O)c3c(F)cccc3F)c(F)c12 | enzyme activity, inhibitor, radiometric | 1 µM | remaining activity | 104% |
| C[C@@H]1CCN(c2nccc(-c3cnn4ncccc34)n2)C1 | binding, competition with immobilised ligand | 1 µM | remaining binding | 72% |
| CC(C)(C)c1nc(-c2cccc(NS(=O)(=O)c3c(F)cccc3F)c2F)c(-c2ccnc(N)n2)s1 | enzyme activity, inhibitor, radiometric | 1 µM | remaining activity | 100% |
| N#CCCc1ccc2c(c1)-c1[nH]c3ccc([N+](=O)[O-])cc3c1CC(=O)N2 | cell-free assay | 0.5 µM | remaining signal | 161% |
| Nc1ncnc2occ(-c3ccc(NC(=O)Nc4cc(C(F)(F)F)ccc4F)cc3)c12 | cell-free assay, inhibitor | 20 µM | remaining signal | 93% |
